The values that follow come from ChEMBL document CHEMBL3112485, “7-Chloroquinolinotriazoles: synthesis by the azide-alkyne cycloaddition click chemistry, antimalarial activity, cytotoxicity and SAR studies” (Eur J Med Chem, 2014).

Some results are limits rather than exact numbers.

A short description of data set [1]: Cytotoxicity against human HepG2 cells after 24 hrs by MTT assay. Type of data set: cell-based.
Data set [2] deals with Plasmodium falciparum. The data set is described as follows: Antimalarial activity against chloroquine-resistant and mefloquine-sensitive Plasmodium falciparum W2 infected in human erythrocytes after 48 hrs by HRP2-ELISA. Format: functional, organism-based. The conditions noted are these: W2, 48 h. Put shortly:
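Ring-stage cultures sorbitol-synchronized; RBC suspension at 0.05% parasitemia, 1.5% hematocrit in RPMI with 10% human plasma, exposed to serial compound concentrations 48 h. Background wells harvested at 24 h and subtracted. Freeze-thaw lysis, then anti-HRP2 sandwich ELISA with TMB, absorbance 450 nm. IC50 from sigmoidal dose-response versus drug-free and standard-drug controls; triplicate per concentration, experiments in duplicate.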

Data set [3] can be described thus: Selectivity index, ratio of CC50 for human HepG2 cells to IC50 for chloroquine-resistant and mefloquine-sensitive Plasmodium falciparum W2. Format: functional.

In data set [1], `COc1c(F)c(F)cc(C(=O)OCc2cn(-c3ccnc4cc(Cl)ccc34)nn2)c1F` showed a CC50 at 24 h greater than 2.23 mM. Further, the IC50 in data set [2] (read-out: IC50) is greater than 112 µM. The “Ratio CC50/IC50” value in data set [3] is less than 20.
For `CN(C)c1ccc(-c2cn(-c3ccnc4cc(Cl)ccc34)nn2)cc1`, the CC50 at 24 h in data set [1] was greater than 2.86 mM. In addition, the IC50 in data set [2] (read-out: IC50) is 40.3 µM; in data set [2] (read-out: pIC50 (converted)), 39.8 µM. In data set [3], the “Ratio CC50/IC50” value is greater than 71.1.
`Fc1ccc(-c2cn(-c3ccnc4cc(Cl)ccc34)nn2)cc1` had a CC50 at 24 h in data set [1] greater than 3.09 mM. For the same compound, the IC50 in data set [2] (read-out: IC50) is greater than 154 µM. Moreover, in data set [3], the “Ratio CC50/IC50” value is reported as less than 20.
In data set [1], `Cc1ccc(-c2cn(-c3ccnc4cc(Cl)ccc34)nn2)cc1` yielded a cytotoxic concentration (CC50) at 24 h of 0.352 mM. Besides, the IC50 in data set [2] (read-out: IC50) is greater than 156 µM. Besides, the “Ratio CC50/IC50” value in data set [3] is recorded as less than 2.2.
On the same counts, the results for `Clc1ccc2c(-n3cc(-c4ccccc4)nn3)ccnc2c1` are 0.574 mM, greater than 80 µM and less than 7.2.
Regarding `OCCCc1cn(-c2ccnc3cc(Cl)ccc23)nn1`, it took 0.151 mM to reach half-maximal cytotoxicity in data set [1] (CC50 at 24 h). Moreover, the IC50 in data set [2] (read-out: IC50) was 9.6 µM; in data set [2] (read-out: pIC50 (converted)), 10 µM. Further, the “Ratio CC50/IC50” value in data set [3] was found to be 15.7.
In the case of `CC(C)(O)c1cn(-c2ccnc3cc(Cl)ccc23)nn1`, it took 0.442 mM to reach half-maximal cytotoxicity in data set [1] (CC50 at 24 h). Moreover, the IC50 in data set [2] (read-out: IC50) was determined as 90.3 µM. Also, the “Ratio CC50/IC50” value in data set [3] came out at 4.9.
On the same counts, the results for `Clc1ccc2c(-n3cc(C4CCCCC4)nn3)ccnc2c1` are greater than 3.2 mM, greater than 80 µM and less than 40.
On to `COc1ccc2cc(-c3cn(-c4ccnc5cc(Cl)ccc45)nn3)ccc2c1`, for which the CC50 at 24 h in data set [1] is greater than 2.59 mM. Further, the IC50 in data set [2] (read-out: IC50) is greater than 129 µM. The “Ratio CC50/IC50” value in data set [3] is given as less than 20.
In data set [1], `O=C(OCCCc1cn(-c2ccnc3cc(Cl)ccc23)nn1)c1ccccc1` gave a CC50 at 24 h of 1.2 mM. For the same compound, the IC50 in data set [2] (read-out: IC50) was greater than 128 µM. Also, the “Ratio CC50/IC50” value in data set [3] is on record as less than 9.4.
As for `COc1ccc(C(=O)OCCCc2cn(-c3ccnc4cc(Cl)ccc34)nn2)cc1`, the CC50 at 24 h in data set [1] came to 0.347 mM. Also, in data set [2] (read-out: IC50), the IC50 was greater than 113 µM. Besides, the “Ratio CC50/IC50” value in data set [3] is less than 3.
On the same counts, the results for `CCc1ccc(C(=O)OCCCc2cn(-c3ccnc4cc(Cl)ccc34)nn2)cc1` are greater than 2.55 mM, greater than 119 µM and less than 21.4.
`O=C(OCCCc1cn(-c2ccnc3cc(Cl)ccc23)nn1)c1ccc(C(F)(F)F)cc1` showed a CC50 at 24 h in data set [1] greater than 2.17 mM. Moreover, the IC50 in data set [2] (read-out: IC50) was greater than 109 µM. The “Ratio CC50/IC50” value in data set [3] was less than 20.
`CC(C)(C)c1ccc(C(=O)OCCCc2cn(-c3ccnc4cc(Cl)ccc34)nn2)cc1` yielded a CC50 at 24 h in data set [1] greater than 2.23 mM. Besides, the IC50 in data set [2] (read-out: IC50) is greater than 112 µM. Further, the “Ratio CC50/IC50” value in data set [3] is on record as less than 20.
On the same counts, the results for `Cc1ccc(C(=O)OCCCc2cn(-c3ccnc4cc(Cl)ccc34)nn2)cc1` are greater than 2.46 mM, greater than 123 µM and less than 20.
On the same counts, the results for `CCc1ccc(C(=O)OCc2cn(-c3ccnc4cc(Cl)ccc34)nn2)cc1` are greater than 2.55 mM, greater than 128 µM and less than 20.
On the same counts, the results for `CCc1ccccc1C(=O)OCc1cn(-c2ccnc3cc(Cl)ccc23)nn1` are greater than 2.55 mM, greater than 128 µM and less than 20.
As for `CC(C)(C)c1ccc(C(=O)OCc2cn(-c3ccnc4cc(Cl)ccc34)nn2)cc1`, the CC50 at 24 h in data set [1] is greater than 2.38 mM. In addition, in data set [2] (read-out: IC50), the IC50 was greater than 119 µM. The “Ratio CC50/IC50” value in data set [3] was less than 20.
As for `O=C(OCc1cn(-c2ccnc3cc(Cl)ccc23)nn1)c1ccccc1`, in data set [1], the CC50 at 24 h is greater than 2.75 mM. In addition, in data set [2] (read-out: IC50), the IC50 was greater than 137 µM. Moreover, the “Ratio CC50/IC50” value in data set [3] is reported as less than 20.
On the same counts, the results for `O=C(OCc1cn(-c2ccnc3cc(Cl)ccc23)nn1)c1ccc(C(F)(F)F)cc1` are 1.07 mM, greater than 116 µM and less than 9.2.
`COc1ccc(C(=O)OCc2cn(-c3ccnc4cc(Cl)ccc34)nn2)cc1` yielded a CC50 at 24 h in data set [1] of 0.303 mM. Further, in data set [2] (read-out: IC50), the IC50 is greater than 127 µM. Besides, in data set [3], the “Ratio CC50/IC50” value is on record as less than 2.4.
For `O=C(OCc1cn(-c2ccnc3cc(Cl)ccc23)nn1)c1ccc(Cl)cc1`, in data set [1], the CC50 at 24 h amounted to 0.484 mM. The values for the IC50 in data set [2] (read-out: IC50) and in data set [2] (read-out: pIC50 (converted)) were 22.5 µM and 22.9 µM, respectively. In data set [3], the “Ratio CC50/IC50” value came to 21.5.
As for `CCN(CC)Cc1cn(-c2ccnc3cc(Cl)ccc23)nn1`, the cytotoxic concentration (CC50) at 24 h in data set [1] was found to be 1.85 mM. For the same compound, in data set [2] (read-out: IC50), the IC50 is greater than 166 µM. Besides, the “Ratio CC50/IC50” value in data set [3] is recorded as less than 11.2.
In the case of `CN(C)Cc1cn(-c2ccnc3cc(Cl)ccc23)nn1`, it took 1.85 mM to reach half-maximal cytotoxicity in data set [1] (CC50 at 24 h). Further, the IC50 is 27.4 µM in data set [2] (read-out: IC50) and 26.9 µM in data set [2] (read-out: pIC50 (converted)). The “Ratio CC50/IC50” value in data set [3] worked out at 67.5.
`Clc1ccc2c(-n3cc(CN4CCOCC4)nn3)ccnc2c1` gave a CC50 at 24 h in data set [1] greater than 3.04 mM. Moreover, the IC50 in data set [2] (read-out: IC50) was greater than 152 µM. Also, the “Ratio CC50/IC50” value in data set [3] was less than 20.
For `Clc1ccc2c(-n3cc(CN4CCCCC4)nn3)ccnc2c1`, in data set [1], the midpoint of cytotoxicity, the CC50 at 24 h, lay at 1.11 mM. In addition, in data set [2] (read-out: IC50), the IC50 is greater than 153 µM. The “Ratio CC50/IC50” value in data set [3] is reported as less than 7.2.
On to `OC1CCN(Cc2cn(-c3ccnc4cc(Cl)ccc34)nn2)CC1`, for which the CC50 at 24 h in data set [1] is 0.93 mM. Further, the IC50 in data set [2] (read-out: IC50) was 40.9 µM; in data set [2] (read-out: pIC50 (converted)), 40.7 µM. Moreover, the “Ratio CC50/IC50” value in data set [3] amounted to 22.7.
In data set [1], `CCN(CC)CCCC(C)Nc1ccnc2cc(Cl)ccc12` (configuration not stated) [CHLOROQUINE] returned a half-maximal cytotoxic concentration (CC50) at 24 h of 0.81 mM.
